Assay results: ChEMBL document CHEMBL5724801, “EUbOPEN Chemogenomics Library - Multiplex” (2024)
Several values for one entry are separate records, joined by “and”; a condition that tells them apart may be missing. Identical values can stand only once.

Test system: U2OS
Test: Multiplex assay against U2OS
Assay type: toxicity, cell-based
Conditions: human
Summary of the method: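 Live cells were stained at seeding with Hoechst33342, BioTracker Green Microtubule Cytoskeleton Dye, MitoTracker Red and Annexin V Alexa Fluor 680. Following compound addition, they were imaged on a CQ1 microscope at 37°C and 5% CO2 and gated by CellPathfinder machine learning into Hoechst high-intensity objects or normal cells, with normal cells split into healthy, pyknosed or fragmented nuclei and pyknosed cells into mitotic or apoptotic. Tubulin, mitochondrial-mass and membrane-permeability phenotypes are per cents of healthy-nucleus cells.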

[1] = 12 h, 1 µM, compound concentration 1 uM
[2] = 12 h, 10 µM, compound concentration 10 uM
[3] = 24 h, 1 µM, compound concentration 1 uM
[4] = 24 h, 10 µM, compound concentration 10 uM
[5] = 48 h, 1 µM, compound concentration 1 uM
[6] = 48 h, 10 µM, compound concentration 10 uM

NC1=NC(=O)/C(=C2\CCNC(=O)c3[nH]c4ccccc4c32)N1
Population Apoptotic (%) [1]: 44.68% and 29.17% | Population Fragmented Nuclei (%) [1]: 0.45% and 1.59% | Population Healthy Nuclei (%) [1]: 89.06% and 85.71% | Population Hoechst High Intensity Objects (%) [1]: 0% | Population Membrane Permeable-Phenotype (%) [1]: 1.75% and 0.62% | Population Mitochondria Different-Phenotype (%) [1]: 0% and 9.26% | Population Mitotic Cells (%) [1]: 55.32% and 70.83% | Population Normal (%) [1]: 100% | Population Pyknosed Nuclei (%) [1]: 10.49% and 12.7% | Population Tubulin-Different-Phenotype (%) [1]: 1.25% and 0% | Total Cell Count [1]: 448 and 189 | Population Apoptotic (%) [2]: 37.14% and 30.43% | Population Fragmented Nuclei (%) [2]: 3.07% and 2.13% | Population Healthy Nuclei (%) [2]: 84.98% and 85.64% | Population Hoechst High Intensity Objects (%) [2]: 0% | Population Membrane Permeable-Phenotype (%) [2]: 1.2% and 1.86% | Population Mitochondria Different-Phenotype (%) [2]: 0% and 5.59% | Population Mitotic Cells (%) [2]: 62.86% and 69.57% | Population Normal (%) [2]: 100% | Population Pyknosed Nuclei (%) [2]: 11.95% and 12.23% | Population Tubulin-Different-Phenotype (%) [2]: 2.01% and 0% | Total Cell Count [2]: 293 and 188 | Population Apoptotic (%) [3]: 52.94% and 37.04% | Population Fragmented Nuclei (%) [3]: 2.55% and 1.59% | Population Healthy Nuclei (%) [3]: 89.31% and 87.7% | Population Hoechst High Intensity Objects (%) [3]: 0% | Population Membrane Permeable-Phenotype (%) [3]: 0.54% and 0.9% | Population Mitochondria Different-Phenotype (%) [3]: 0.36% and 4.07% | Population Mitotic Cells (%) [3]: 47.06% and 62.96% | Population Normal (%) [3]: 100% | Population Pyknosed Nuclei (%) [3]: 8.13% and 10.71% | Population Tubulin-Different-Phenotype (%) [3]: 0.54% and 0% | Total Cell Count [3]: 627 and 252 | Population Apoptotic (%) [4]: 43.59% and 37.5% | Population Fragmented Nuclei (%) [4]: 2.31% and 2.43% | Population Healthy Nuclei (%) [4]: 87.69% and 84.62% | Population Hoechst High Intensity Objects (%) [4]: 0% | Population Membrane Permeable-Phenotype (%) [4]: 0.88% and 1.91% | Population Mitochondria Different-Phenotype (%) [4]: 0.29% and 5.26% | Population Mitotic Cells (%) [4]: 56.41% and 62.5% | Population Normal (%) [4]: 100% | Population Pyknosed Nuclei (%) [4]: 10% and 12.96% | Population Tubulin-Different-Phenotype (%) [4]: 0.58% and 0% | Total Cell Count [4]: 390 and 247 | Population Apoptotic (%) [5]: 41.94% and 47.37% | Population Fragmented Nuclei (%) [5]: 4.36% and 0.45% | Population Healthy Nuclei (%) [5]: 87.84% and 91.01% | Population Hoechst High Intensity Objects (%) [5]: 0% | Population Membrane Permeable-Phenotype (%) [5]: 0.76% and 1.73% | Population Mitochondria Different-Phenotype (%) [5]: 0.1% and 2.22% | Population Mitotic Cells (%) [5]: 58.06% and 52.63% | Population Normal (%) [5]: 100% | Population Pyknosed Nuclei (%) [5]: 7.8% and 8.54% | Population Tubulin-Different-Phenotype (%) [5]: 0.86% and 0.99% | Total Cell Count [5]: 1192 and 445 | Population Apoptotic (%) [6]: 40.28% and 50% | Population Fragmented Nuclei (%) [6]: 3.29% and 1.05% | Population Healthy Nuclei (%) [6]: 87.22% and 88.98% | Population Hoechst High Intensity Objects (%) [6]: 0% | Population Membrane Permeable-Phenotype (%) [6]: 0.6% and 0.29% | Population Mitochondria Different-Phenotype (%) [6]: 0% and 4.72% | Population Mitotic Cells (%) [6]: 59.72% and 50% | Population Normal (%) [6]: 100% | Population Pyknosed Nuclei (%) [6]: 9.49% and 9.97% | Population Tubulin-Different-Phenotype (%) [6]: 0.15% and 0.29% | Total Cell Count [6]: 759 and 381

COc1cc(OC2CCN(C(C)=O)CC2)ccc1C(=O)N1CCC(N2C(=O)OCc3ccccc32)CC1
Population Apoptotic (%) [1]: 50% and 66% | Population Fragmented Nuclei (%) [1]: 22% and 20% | Population Healthy Nuclei (%) [1]: 67% and 69% | Population Hoechst High Intensity Objects (%) [1]: 0% | Population Membrane Permeable-Phenotype (%) [1]: 5% and 11% | Population Mitochondria Different-Phenotype (%) [1]: 3% and 7% | Population Mitotic Cells (%) [1]: 50% and 33% | Population Normal (%) [1]: 99% | Population Pyknosed Nuclei (%) [1]: 9% | Population Tubulin-Different-Phenotype (%) [1]: 3% and 8% | Total Cell Count [1]: 233 and 130 | Population Apoptotic (%) [2]: 72% and 87% | Population Fragmented Nuclei (%) [2]: 23% and 13% | Population Healthy Nuclei (%) [2]: 62% and 77% | Population Hoechst High Intensity Objects (%) [2]: 6% and 1% | Population Membrane Permeable-Phenotype (%) [2]: 18% and 21% | Population Mitochondria Different-Phenotype (%) [2]: 6% and 10% | Population Mitotic Cells (%) [2]: 27% and 12% | Population Normal (%) [2]: 93% and 98% | Population Pyknosed Nuclei (%) [2]: 13% and 9% | Population Tubulin-Different-Phenotype (%) [2]: 12% and 13% | Total Cell Count [2]: 228 and 85 | Population Apoptotic (%) [3]: 82% and 76% | Population Fragmented Nuclei (%) [3]: 20% and 22% | Population Healthy Nuclei (%) [3]: 71% and 68% | Population Hoechst High Intensity Objects (%) [3]: 1% | Population Membrane Permeable-Phenotype (%) [3]: 3% and 7% | Population Mitochondria Different-Phenotype (%) [3]: 2% and 5% | Population Mitotic Cells (%) [3]: 17% and 23% | Population Normal (%) [3]: 98% | Population Pyknosed Nuclei (%) [3]: 8% | Population Tubulin-Different-Phenotype (%) [3]: 2% and 3% | Total Cell Count [3]: 288 and 163 | Population Apoptotic (%) [4]: 81% and 71% | Population Fragmented Nuclei (%) [4]: 21% and 12% | Population Healthy Nuclei (%) [4]: 60% and 80% | Population Hoechst High Intensity Objects (%) [4]: 5% and 2% | Population Membrane Permeable-Phenotype (%) [4]: 9% and 10% | Population Mitochondria Different-Phenotype (%) [4]: 9% and 3% | Population Mitotic Cells (%) [4]: 18% and 28% | Population Normal (%) [4]: 94% and 97% | Population Pyknosed Nuclei (%) [4]: 18% and 7% | Population Tubulin-Different-Phenotype (%) [4]: 4% and 6% | Total Cell Count [4]: 250 and 99 | Population Apoptotic (%) [5]: 80% and 65% | Population Fragmented Nuclei (%) [5]: 17% and 23% | Population Healthy Nuclei (%) [5]: 77% and 66% | Population Hoechst High Intensity Objects (%) [5]: 3% | Population Membrane Permeable-Phenotype (%) [5]: 3% and 10% | Population Mitochondria Different-Phenotype (%) [5]: 1% and 5% | Population Mitotic Cells (%) [5]: 19% and 35% | Population Normal (%) [5]: 96% | Population Pyknosed Nuclei (%) [5]: 5% and 9% | Population Tubulin-Different-Phenotype (%) [5]: 2% and 4% | Total Cell Count [5]: 388 and 213 | Population Apoptotic (%) [6]: 81% and 100% | Population Fragmented Nuclei (%) [6]: 19% and 17% | Population Healthy Nuclei (%) [6]: 66% and 78% | Population Hoechst High Intensity Objects (%) [6]: 5% and 1% | Population Membrane Permeable-Phenotype (%) [6]: 5% and 14% | Population Mitochondria Different-Phenotype (%) [6]: 4% and 6% | Population Mitotic Cells (%) [6]: 18% and 0% | Population Normal (%) [6]: 95% and 98% | Population Tubulin-Different-Phenotype (%) [6]: 3% and 8% | Total Cell Count [6]: 320 and 130
